TAAR1 ag: human TAAR1 agonism; Q96RJ0; CHO RD-HGA16 TAAR1, Fluo-8 calcium fluorescence; vehicle wells 0%, saturating PEA agonist 100%; activation, % at 3 µM; hit rate 0.99% among 360,000; AID 624467;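 active = activation above the mean activation of all test compounds in the run plus 3 SD, cut at about 38% in these data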
Target sequence (Q96RJ0 whole entry, looked up): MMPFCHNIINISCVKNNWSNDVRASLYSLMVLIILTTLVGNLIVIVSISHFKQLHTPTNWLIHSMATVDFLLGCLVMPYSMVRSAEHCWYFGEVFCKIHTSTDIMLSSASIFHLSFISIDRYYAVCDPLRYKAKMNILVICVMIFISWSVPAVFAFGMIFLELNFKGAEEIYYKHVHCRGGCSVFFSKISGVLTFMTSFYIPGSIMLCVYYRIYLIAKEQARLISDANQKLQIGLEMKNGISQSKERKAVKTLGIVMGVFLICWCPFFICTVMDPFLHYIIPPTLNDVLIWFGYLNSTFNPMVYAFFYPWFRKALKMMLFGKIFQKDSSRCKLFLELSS
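Signal – calcium-sensitive Fluo-8 signal, excitation 470-495, emission 515-575 nm · System – RD-HGA16 (CHO) cells co-expressing Gα16 and hTAAR1 · Incubation – 17-24 h seeding, 75 min 37 °C dye, 30 min RT · Compound dosing – 3 µM single concentration · Repeats – no replicates (n 1)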
GPR7 antagonist: human neuropeptides B/W receptor 1 antagonism; hit rate 1.1% among 290,000; GPR7-expressing cells, fluorescence antagonist assay; AID 1861; inhibition, % at 4.4 µM; in the data active = inhibition above about 16%, passing the limit was not always enough;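 note: cells stimulated with the agonist NPW; 0% = agonist with vehicle and 100% = vehicle without agonist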
Target sequence (P48145 whole entry, looked up): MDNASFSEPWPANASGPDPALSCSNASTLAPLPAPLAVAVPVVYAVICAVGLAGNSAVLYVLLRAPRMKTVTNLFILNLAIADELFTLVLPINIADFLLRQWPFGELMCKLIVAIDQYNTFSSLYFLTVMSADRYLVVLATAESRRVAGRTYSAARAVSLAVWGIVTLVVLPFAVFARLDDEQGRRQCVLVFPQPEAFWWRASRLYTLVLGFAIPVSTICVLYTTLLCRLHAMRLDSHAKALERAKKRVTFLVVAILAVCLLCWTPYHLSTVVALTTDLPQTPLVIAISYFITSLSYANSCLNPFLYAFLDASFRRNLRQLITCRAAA
CHO parental Ca: counter-screen for OX1R antagonists: effect in parental CHO cells; hit rate 0.63% among 330,000; parental CHO-K1, ATP-induced calcium, Fluo-8 fluorescence; inhibition, % at 5.6 µM;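 active = inhibition above that plate's mean sample inhibition plus 3 SD, cut at about 26% in these data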;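 note: 0% = ATP-challenged DMSO wells and 100% = DMSO wells without ATP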
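Test system: untransfected parental CHO cell line; also added: ATP stimulus; dosing: 5.6 µM, single dose; signal: calcium-sensitive Fluo-8 fluorescence; measure: percent inhibition of ATP-evoked calcium rise, normalized to controls; benchmarks: low control ATP plus DMSO, high control DMSO only; replication: one well per compound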
OX1R antag-1: OX1R (human) antagonism; O43613; OX1R-expressing cells, FRET antagonist read-out; inhibition, % at 6.6 µM; hit rate 1.8% among 330,000; AID 485270; in the data active = inhibition mostly above about 38%, no sharp cut-off; inactive = mostly below about 40%;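 note: 0% = agonist challenge alone and 100% = reference antagonist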
OX1R antag-2: blocks the human orexin 1 receptor. O43613. inhibition, % at 5 µM. CHO/OX1R cells, Fluo-8 calcium fluorescence, orexin A. hit rate 0.43% among 330,000. AID 434989;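 active = inhibition above its plate's threshold, mean inhibition of all tested compounds on the plate plus 3 SD, cut at about 37% in these data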;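 note: 0% = orexin A challenge wells and 100% = SB-334867-A antagonist wells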
TAAR1 antag: antagonists of human TAAR1. AID 624466. inhibition, % at 3 µM. CHO RD-HGA16 TAAR1, Fluo-8 calcium fluorescence, antagonist. hit rate 1.5% among 360,000. Q96RJ0;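 active = inhibition above a per-plate cutoff, the mean inhibition of test compounds on that plate plus 3 SD, cut at about 49% in these data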;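 note: 0% = DMSO plus EC80 beta-PEA response and 100% = DMSO alone without agonist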
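Test system: hTAAR1-expressing CHO RD-HGA16 cells, Gα16-coupled; Probe or stimulus: EC80 β-phenethylamine stimulus; Compound dosing: single nominal final test compound concentration of 3 µM; Timing: 140 s kinetic read after compound, 140 s after agonist; Signal: Fluo-8 calcium-sensitive fluorescence; Measure: % inhibition of agonist calcium response; Controls: DMSO and EC80 PEA controls.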
GPR7 antag cf: confirmation of human GPR7 antagonists | inhibition, % at 4.4 µM | GPR7-expressing cells, calcium fluorescence antagonist mode | shares compounds with GPR7 antagonist | hit rate 52% among 2,400; in the data active = inhibition above about 24%;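 note: stimulated with the GPR7 agonist NPW; 0% = agonist plus vehicle and 100% = vehicle alone without agonist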
MCHR1 antagonist: antagonizes human MCHR1, a GPR7 antagonist counter-screen; shares compounds with GPR7 antagonist; MCHR1-expressing cells, fluorescence antagonist assay; inhibition, % at 4.4 µM; hit rate 62% among 2,400; in the data active = inhibition above about 22%;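 note: 0% = vehicle with agonist and 100% = vehicle without agonist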
An asterisk follows results filed as active; / = no result shown. An excerpt weighted towards active compounds, which were near 4.5% of everything screened.

SMILES	TAAR1 ag	GPR7 antagonist	CHO parental Ca	OX1R antag-1	OX1R antag-2	TAAR1 antag	GPR7 antag cf	MCHR1 antagonist
O=C(NCc1ccccc1Cl)c1ccc(S(=O)(=O)Nc2cccc(C(F)(F)F)c2)cc1	34	24*	17	3	22	20	32*	46*
CSC1=C(C#N)C2(CCCC2)C(C#N)=C(N)N1	/	3	-12	-4	-13	/	/	/
COc1cc2c3c(c1)C(C)=CC(C)(C)N3C(=O)C2=O	-2	27*	-13	3	-9	-14	19	23*
COc1ccc(-c2nc(CS(=O)CC(=O)NC3CCCC3)c(C)o2)cc1 (stereo unspecified)	2	-16	-20	23	-18	-7	/	/
Nc1cc(C(=O)O)c(Oc2ccc(Cl)cc2Cl)cc1C(=O)O	1	-10	-1	61*	-10	3	/	/
Cc1ccc(SC(c2ccc(C)cc2)C(Cn2cncn2)C(=O)c2ccccc2)cc1 (stereo unspecified)	19	26*	-29	18	-35	34	3	3
COc1ccc(NC(=O)C2=C(C)C(=O)OC23CCC(C)CC3)cc1Cl (stereo unspecified)	10	0	-21	16	-36	1	/	/
CCOC(=O)C[C@@H]1OC[C@H](Cc2ccccc2)N1S(=O)(=O)c1ccc(C)cc1	0	/	/	/	/	-10	/	/
CC(C)CC[n+]1ccccc1/C=C/c1ccc(N(C)C)cc1	19	76*	61*	32	29	29	78*	72*
COC(=O)c1ccc(NC(=O)C(=O)N2CCN(C(=S)NCCc3ccccc3)CC2)cc1	4	22*	-8	3	-1	-14	10	13
Cc1cc2c(Nc3cccc(O)c3)ncnc2s1	0	-1	-8	9	-15	5	/	/
Cc1ccc(Cl)cc1NC(=O)c1cc2ccccc2cc1O	5	25*	58*	65	46*	0	54*	53*
C=C1CCc2c([nH]c3ccc(OCC(C)C)cc23)C1=O	8	57*	/	/	/	-8	91*	97*
Fc1ccccc1NC(=S)NCc1ccc2c(c1)OCO2	2	31*	-8	12	0	-15	19	7
Cc1cc(Cl)cc(C)c1OCCOCCNCc1ccccc1	15	27*	-7	-5	-26	-1	35*	28*
Clc1ccccc1-c1nnc2n1-c1ccccc1SC2	3	-10	-9	13	1	-11	/	/
CCn1nc(C)c(CN2CCC(C(=O)Nc3cccc(-c4cccc(Cl)c4)c3)CC2)c1C	17	26*	-17	1	-28	-10	19	51*
CCOC(=O)COc1ccc2c(c1)C(=O)CC1(CCN(C(C)=O)CC1)O2	13	5	-12	7	-12	1	/	/
C=CCNC(=S)Nc1cccc(N)c1	3	-16	3	15	-9	2	/	/
COc1ccc(CCNC(=O)COC(=O)c2ccc(Br)o2)cc1OC	13	29*	-10	14	-12	2	-14	16
CC1(C)CC(C(CC(=O)N2CCCC2)Cc2ccccc2)CCO1 (stereo unspecified)	6	23*	-10	-1	-21	-10	9	14
C[C@@H](c1ccccc1)N1C[C@@H](COCc2ccccc2)Oc2cc(N3CCC[C@H]3C(N)=O)ccc2S1(=O)=O	12	/	/	/	/	-27	/	/
Cc1ccccc1CN(c1ccc(C(=O)N2CCc3ccccc3C2)cc1)S(C)(=O)=O	23	28*	-9	20	-21	51*	52*	58*
Clc1ccc(OCCOCCNCc2ccccc2)cc1Cl	23	90*	3	-3	-16	26	19	27*
COc1ccc(C(CCNCc2ccc(OC)c(OC)c2)c2ccc(F)cc2)cc1 (stereo unspecified)	7	31*	4	10	-11	-29	52*	80*
SMILES	TAAR1 ag	GPR7 antagonist	CHO parental Ca	OX1R antag-1	OX1R antag-2	TAAR1 antag	GPR7 antag cf	MCHR1 antagonist
C/C(CC(=O)Nc1ccc(N(C)C)cc1)=N\NC(=O)c1ccc([N+](=O)[O-])cc1	0	27*	/	/	/	-4	7	2
CCOc1ccc(Oc2c(/C=N/NC(=O)COc3ccccc3OC)c(C)nn2-c2ccccc2)cc1	1	35*	-13	9	-36	18	33*	47*
O=C(CN1C2=NCCN2c2ccccc21)C12CC3CC(CC(C3)C1)C2	25	42*	-22	8	10	-10	40*	32*
COc1ccccc1CNc1nc(NCCOc2ccccc2Cl)c2sccc2n1	3	/	/	/	/	34	/	/
Cc1nnc(SCC(=O)Nc2sc3c(c2C#N)CCCC3)[nH]c1=O	7	-8	-14	39	-35	-5	/	/
Cc1ccc([N+](=O)[O-])cc1NC(=O)c1ccccc1	-1	-1	2	21	-15	6	/	/
Cc1ccc(S(=O)(=O)NCc2ccc(/C=C(/C#N)C(=O)NCc3ccccc3)o2)cc1	-1	24*	-31	12	-13	7	50*	58*
COc1ccc(CN2C(=O)c3ccccc3C2C(=O)NC2CCCCCC2)c(OC)c1 (stereo unspecified)	0	33*	/	/	/	12	21	34*
O=C(COc1cccc(C(F)(F)F)c1)Nc1cccc(S(=O)(=O)NC2=NCCCCC2)c1	6	/	/	/	/	27	/	/
C=CCc1cccc(Cl)c1OCCCNC1CCCC1	6	30*	-20	3	-22	8	31*	21*
CC(=O)c1sc(Nc2cccc3ccccc23)nc1C	-3	/	-10	14	-28	-25	/	/
O=C(NCCCN1CCCCCC1)C1CCCN(S(=O)(=O)c2cccc3nsnc23)C1 (stereo unspecified)	1	12	-8	26	-36	-1	/	/
CCOc1ccc(CCNC(=O)COC(=O)c2nc(Cl)ccc2Cl)cc1OCC	1	/	-28	15	-23	-9	/	/
COC(=O)Nc1ccc(SCC(=O)c2cccc([N+](=O)[O-])c2)cc1	1	23*	8	0	-8	28	20	60*
O=C1C(Cl)=C(NCCCN2CCOCC2)C(=O)N1CCc1ccccc1	7	-4	-25	11	-34	-1	/	/
Nc1nccc(SCc2ccccc2)n1	1	/	/	/	/	-20	/	/
